Results on 25 molecules are retold here after ChEMBL document CHEMBL1145034.

Assay [1] has as its target T1, Estrogen receptor (Mus musculus) (UniProt O08537+P19785). As to the kind of experiment: Vaginal activity relative to estradiol (E2). It is filed as functional. In outline:
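Female CD-1 mice ovariectomized; 1 week later, compound instilled intravaginally in 10 μL sesame oil. Vaginal reductase induction measured and compared with 50 pg E2. n = 5–6 per group, at least two separate occasions.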

Assay [2] addresses T2, Estrogen receptor (Rattus norvegicus) (UniProt P06211+Q62986). As to the kind of experiment: In vivo uterotropic activity at 100 ug subcutaneous dose in immature rats as ng estradiol dose for equivalent effect. It is filed as functional, organism-based. A digest of the protocol: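 Immature (22-day) female Sprague–Dawley rats given daily subcutaneous injections in 0.1 mL sesame oil for 3 days, 100 μg total dose; controls received oil. Uteri removed, blotted and weighed on day 4. Compared with 5 ng E2 run concurrently; n = 5, usually 2 separate experiments.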

The target of assay [3] is T2, Estrogen receptor (Rattus norvegicus). The assay can be described thus: Uterotropic activity relative to estradiol (E2). Type of assay: functional, tissue-based. To be noted: Uterus. A digest of the protocol:
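Immature female Sprague–Dawley rats, 22 days old, injected subcutaneously once a day for 3 days with test steroid in 0.1 mL sesame oil, 100 µg total dose; sesame oil controls; 5 ng E2 total run concurrently as reference. Uteri removed on day 4, blotted and weighed. n = 5, usually 2 separate experiments; activity expressed relative to E2.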

A further assay is filed under the species Rattus norvegicus. As to the kind of experiment: Hydrolytic activity against esterase with hepatic microsomes relative to E16-1,2. The conditions noted are these: Liver.
The target of assay [4] is T1, Estrogen receptor (Mus musculus). The assay can be described thus: In vivo vaginal activity in ovariectomised mice at 50 ng vaginal dose as pg estradiol dose for equivalent effect.
Assay [5] has as its target Estrogen receptor beta (Homo sapiens) (UniProt Q92731). As to the kind of experiment: Binding of […] to human estrogen receptor beta ligand binding domain expressed in Escherichia coli. A digest of the protocol:
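Competitive binding against [3H]E2 using lysates of E. coli expressing human ERβ LBD (M214–Q530); incubated overnight at 0–2 °C. Result given as RBA versus E2 (E2 = 100); mean of 3 experiments, each in duplicate.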

Sequence of Estrogen receptor beta (Homo sapiens) (Q92731 whole entry, the tested form may be a part): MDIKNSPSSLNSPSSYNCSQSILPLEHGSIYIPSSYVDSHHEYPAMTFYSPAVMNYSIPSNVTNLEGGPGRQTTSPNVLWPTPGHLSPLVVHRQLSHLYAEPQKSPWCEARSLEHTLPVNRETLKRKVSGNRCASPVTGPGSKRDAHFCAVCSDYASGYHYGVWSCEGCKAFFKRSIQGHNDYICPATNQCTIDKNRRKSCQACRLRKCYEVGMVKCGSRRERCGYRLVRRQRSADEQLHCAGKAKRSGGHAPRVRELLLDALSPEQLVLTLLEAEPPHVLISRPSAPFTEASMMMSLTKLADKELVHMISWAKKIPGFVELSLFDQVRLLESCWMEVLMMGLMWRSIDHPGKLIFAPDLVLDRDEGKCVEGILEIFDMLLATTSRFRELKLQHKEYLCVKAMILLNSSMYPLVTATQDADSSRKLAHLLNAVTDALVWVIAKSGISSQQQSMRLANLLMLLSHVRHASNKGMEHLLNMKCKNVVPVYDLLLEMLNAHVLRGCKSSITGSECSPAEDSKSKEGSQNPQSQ
T1 sequence (O08537 whole entry, looked up): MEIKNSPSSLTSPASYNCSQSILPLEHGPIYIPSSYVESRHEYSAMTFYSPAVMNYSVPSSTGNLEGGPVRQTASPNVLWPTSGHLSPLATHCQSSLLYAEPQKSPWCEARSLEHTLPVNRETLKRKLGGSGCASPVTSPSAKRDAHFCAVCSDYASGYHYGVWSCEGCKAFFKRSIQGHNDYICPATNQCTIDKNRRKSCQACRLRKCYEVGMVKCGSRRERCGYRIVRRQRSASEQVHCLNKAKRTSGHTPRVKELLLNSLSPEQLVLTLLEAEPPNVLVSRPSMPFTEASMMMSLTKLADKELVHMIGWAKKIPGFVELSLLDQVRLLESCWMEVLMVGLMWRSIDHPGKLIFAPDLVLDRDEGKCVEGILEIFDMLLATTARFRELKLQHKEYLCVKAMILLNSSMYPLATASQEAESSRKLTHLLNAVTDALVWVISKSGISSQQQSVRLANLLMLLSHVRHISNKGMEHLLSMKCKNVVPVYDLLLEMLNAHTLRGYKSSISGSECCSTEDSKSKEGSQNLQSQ
T1 sequence (P19785 whole entry, looked up): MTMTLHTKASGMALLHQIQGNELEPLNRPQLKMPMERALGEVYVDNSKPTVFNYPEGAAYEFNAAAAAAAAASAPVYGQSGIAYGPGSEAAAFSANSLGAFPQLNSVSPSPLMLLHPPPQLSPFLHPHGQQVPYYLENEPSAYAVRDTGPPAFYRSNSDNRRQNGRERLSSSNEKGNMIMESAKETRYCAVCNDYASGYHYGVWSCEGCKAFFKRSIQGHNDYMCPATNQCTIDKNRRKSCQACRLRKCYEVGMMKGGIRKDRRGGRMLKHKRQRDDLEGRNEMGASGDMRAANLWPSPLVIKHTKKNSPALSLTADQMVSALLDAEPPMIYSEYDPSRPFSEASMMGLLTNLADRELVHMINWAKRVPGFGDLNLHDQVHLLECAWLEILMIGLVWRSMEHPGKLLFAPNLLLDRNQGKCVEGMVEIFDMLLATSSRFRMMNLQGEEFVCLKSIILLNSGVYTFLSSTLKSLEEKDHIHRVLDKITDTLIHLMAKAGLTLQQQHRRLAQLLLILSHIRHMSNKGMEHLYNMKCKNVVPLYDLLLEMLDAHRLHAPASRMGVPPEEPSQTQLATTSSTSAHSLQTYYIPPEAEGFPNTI

Turning to `COC(=O)C[C@H]1C[C@]2(C)[C@@H](O)CC[C@H]2[C@@H]2CCc3cc(O)ccc3[C@@H]12`, the Vaginal activity was found to be 0.42 in assay [1] and 21 in assay [4]. For the same molecule, the Uterotropic activity in assay [2] turned out to be 6.5; in assay [3], 0.07. The molecule also returned an RHA in the assay filed under Rattus norvegicus of 106%.
As for `CC(C)OC(=O)[C@H]1C[C@H](O)[C@@]2(C)CC[C@@H]3c4ccc(O)cc4CC[C@H]3[C@H]12`, the RHA in the assay filed under Rattus norvegicus came to 0.4%.
On to `COC(=O)[C@@H]1Cc2cc(O)ccc2[C@H]2CC[C@]3(C)[C@@H](O)CC[C@H]3[C@@H]21`, for which the Vaginal activity in assay [1] worked out at 1; in assay [4], 50. Moreover, the figures for the Uterotropic activity in assay [2] and in assay [3] were 10.5 and 0.11, respectively. The molecule further displayed an RHA in the assay listed under Rattus norvegicus of 0%.
Molecule `CCOC(=O)C[C@H]1Cc2cc(O)ccc2[C@H]2CC[C@]3(C)[C@@H](O)CC[C@H]3[C@H]12` gave an RHA in the assay filed under Rattus norvegicus of 0%.
`CCOC(=O)CC[C@H]1C[C@]2(C)[C@@H](O)CC[C@H]2[C@@H]2CCc3cc(O)ccc3[C@@H]12`: the Activity in assay [5] is 64. Moreover, the RHA in the assay listed under Rattus norvegicus was 542%.
As to `C[C@]12CC[C@@H]3c4ccc(O)cc4C[C@@H](C(=O)OCCF)[C@H]3[C@@H]1CC[C@@H]2O`, the RHA in the assay listed under Rattus norvegicus stood at 0%.
As for `CCOC(=O)[C@@H]1C[C@H]2[C@@H]3CCc4cc(O)ccc4[C@H]3CC[C@]2(C)[C@H]1O`, the Activity in assay [5] is 0.3. Also, the RHA in the assay filed under Rattus norvegicus was 100%.
Consider `CCOC(=O)CC[C@H]1C[C@H](O)[C@@]2(C)CC[C@@H]3c4ccc(O)cc4CC[C@H]3[C@H]12`, for which the RHA in the assay listed under Rattus norvegicus turned out to be 674%.
Same read-out and setting: next, `CCOC(=O)C[C@@H]1Cc2cc(O)ccc2[C@H]2CC[C@]3(C)[C@@H](O)CC[C@H]3[C@H]12`: 70%; `COC(=O)C[C@@H]1Cc2cc(O)ccc2[C@H]2CC[C@]3(C)[C@@H](O)CC[C@H]3[C@H]12`: 30%.
Turning to `COC(=O)[C@H]1CC(O)[C@@]2(C)CC[C@@H]3c4ccc(O)cc4CC[C@H]3[C@H]12` (stereo partly specified), the Vaginal activity in assay [1] worked out at 0.38; in assay [4], 19. For the same molecule, in assay [2], the Uterotropic activity is 0. In the assay filed under Rattus norvegicus, this molecule came in with an RHA of 1.7%.
In the assay filed under Rattus norvegicus, `CCCCOC(=O)[C@@H]1Cc2cc(O)ccc2[C@H]2CC[C@]3(C)[C@@H](O)CC[C@H]3[C@@H]21` gave an RHA of 0%.
The molecule `CCOC(=O)C[C@H]1C[C@]2(C)[C@@H](O)CC[C@H]2[C@@H]2CCc3cc(O)ccc3[C@@H]12` came in with an Activity in assay [5] of 70. In addition, the RHA in the assay listed under Rattus norvegicus amounted to 152%.
On to `C[C@]12CC[C@@H]3c4ccc(O)cc4CC[C@H]3[C@@H]1C[C@@H](C(=O)OCCF)[C@@H]2O`, for which the Vaginal activity came out at 0.42 in assay [1] and 21 in assay [4]. For the same molecule, the figures for the Uterotropic activity in assay [2] and in assay [3] were 2 and 0.02, respectively.
`C[C@]12CC[C@@H]3c4ccc(O)cc4CC[C@H]3[C@@H]1[C@@H](C(=O)OCCF)C[C@@H]2O` came in with an RHA in the assay filed under Rattus norvegicus of 4.5%.
For `CCOC(=O)C[C@H]1C[C@H](O)[C@@]2(C)CC[C@@H]3c4ccc(O)cc4CC[C@H]3[C@H]12`, the RHA in the assay listed under Rattus norvegicus came out at 71%.
`COC(=O)C[C@H]1C[C@H](O)[C@@]2(C)CC[C@@H]3c4ccc(O)cc4CC[C@H]3[C@H]12` came in with an RHA in the assay filed under Rattus norvegicus of 31%.
With `COC(=O)CC[C@H]1C[C@H](O)[C@@]2(C)CC[C@@H]3c4ccc(O)cc4CC[C@H]3[C@H]12`, in the assay listed under Rattus norvegicus, the RHA came out at 248%.
Still for that read-out and setting: next, `CCCOC(=O)[C@H]1C[C@H](O)[C@@]2(C)CC[C@@H]3c4ccc(O)cc4CC[C@H]3[C@H]12`: 7.8%.
`CCOC(=O)[C@H]1C[C@H](O)[C@@]2(C)CC[C@@H]3c4ccc(O)cc4CC[C@H]3[C@H]12` registered an Activity in assay [5] of 7. The figures for the Vaginal activity in assay [1] and in assay [4] were 0.42 and 21, respectively. Further, in assay [2], the Uterotropic activity turned out to be 0. Moreover, the RHA in the assay listed under Rattus norvegicus was 2.3%.
In assay [5], `CCOC(=O)[C@@H]1Cc2cc(O)ccc2[C@H]2CC[C@]3(C)[C@@H](O)CC[C@H]3[C@@H]21` yielded an Activity of 9. In addition, the Vaginal activity was found to be 0.44 in assay [1] and 22 in assay [4]. The Uterotropic activity in assay [2] came to 4; in assay [3] it was 0.04. In the assay filed under Rattus norvegicus, this molecule returned an RHA of 0%.
`COC(=O)CC[C@H]1C[C@]2(C)[C@@H](O)CC[C@H]2[C@@H]2CCc3cc(O)ccc3[C@@H]12` had an RHA in the assay listed under Rattus norvegicus of 64%.
The same measure, in the same setting: next, `CCCCOC(=O)[C@H]1C[C@H](O)[C@@]2(C)CC[C@@H]3c4ccc(O)cc4CC[C@H]3[C@H]12`: 7%.
Still for that read-out and setting: then `CCCOC(=O)[C@@H]1Cc2cc(O)ccc2[C@H]2CC[C@]3(C)[C@@H](O)CC[C@H]3[C@@H]21`, with 0%.
In assay [5], `C[C@]12CC[C@@H]3c4ccc(O)cc4CC[C@H]3[C@@H]1CC[C@@H]2O` showed an Activity of 100.
